The values that follow come from ChEMBL document CHEMBL4138155, “Design, synthesis and biochemical evaluation of novel multi-target inhibitors as potential anti-Parkinson agents” (Eur J Med Chem, 2018).

pEC50, pIC50, pKi: −log10 of the molar value.

In series [1] the target is T1, Amine oxidase [flavin-containing] A (Homo sapiens, UniProt P21397).
T1 sequence (P21397 whole entry): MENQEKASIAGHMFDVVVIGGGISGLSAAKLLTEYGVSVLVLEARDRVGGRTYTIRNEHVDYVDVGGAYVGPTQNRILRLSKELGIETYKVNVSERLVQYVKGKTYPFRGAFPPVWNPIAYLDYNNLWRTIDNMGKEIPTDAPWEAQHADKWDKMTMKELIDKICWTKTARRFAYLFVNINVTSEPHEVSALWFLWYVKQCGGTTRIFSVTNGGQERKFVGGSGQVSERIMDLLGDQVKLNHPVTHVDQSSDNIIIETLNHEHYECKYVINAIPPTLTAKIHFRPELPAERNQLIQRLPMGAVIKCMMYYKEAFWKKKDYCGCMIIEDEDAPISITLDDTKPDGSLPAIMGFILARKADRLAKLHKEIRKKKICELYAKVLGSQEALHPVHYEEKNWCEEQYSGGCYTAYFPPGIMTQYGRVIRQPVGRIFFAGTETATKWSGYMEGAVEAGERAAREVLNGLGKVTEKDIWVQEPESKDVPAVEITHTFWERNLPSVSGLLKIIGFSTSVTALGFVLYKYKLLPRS
As to the kind of experiment: Inhibition of recombinant human MAO-A using kynuramine as substrate after 20 mins by fluorescence assay.

In series [2] the target is T2, Amine oxidase [flavin-containing] B (Homo sapiens, UniProt P27338).
T2 sequence (P27338 whole entry): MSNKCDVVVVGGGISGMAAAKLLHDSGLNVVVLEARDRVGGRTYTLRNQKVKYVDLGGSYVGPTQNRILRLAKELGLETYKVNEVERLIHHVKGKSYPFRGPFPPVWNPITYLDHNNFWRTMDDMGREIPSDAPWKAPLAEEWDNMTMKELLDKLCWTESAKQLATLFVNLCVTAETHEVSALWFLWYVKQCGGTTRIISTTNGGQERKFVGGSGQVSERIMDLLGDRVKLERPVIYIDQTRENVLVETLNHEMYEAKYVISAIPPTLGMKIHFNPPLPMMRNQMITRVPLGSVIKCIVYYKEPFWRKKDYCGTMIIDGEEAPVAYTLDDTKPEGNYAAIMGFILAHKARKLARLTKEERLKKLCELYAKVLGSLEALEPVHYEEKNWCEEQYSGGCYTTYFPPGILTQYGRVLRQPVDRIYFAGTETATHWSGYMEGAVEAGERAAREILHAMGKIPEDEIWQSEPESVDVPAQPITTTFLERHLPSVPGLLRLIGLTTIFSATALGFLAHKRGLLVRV

Series [3] deals with T2, Amine oxidase [flavin-containing] B. As to the kind of experiment: Reversible inhibition of recombinant human MAO-B assessed as residual activity at 4 times IC50 using kynuramine as substrate pre-incubated for 15 mins followed by 2 fold dilution of compound for 24 hrs and subsequent substrate addition measured after 20 mins by fluorescence assay relative to control.
Series [4] shares this target. As to the kind of experiment: Competitive inhibition of recombinant human MAO-B using kynuramine as substrate pre-incubated for 15 mins followed by 2 fold compound dilution for 24 hrs and subsequent substrate addition measured after 20 mins by Lineweaver-Burk plot analysis. The procedure, abridged: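 20 min at 37 °C, NaOH stop, 4-hydroxyquinoline fluorescence read. Six Lineweaver-Burk plots; Ki from x-intercept of slope versus inhibitor concentration.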

The target of series [5] is Cholinesterase (Equus caballus) (UniProt P81908). The series is described as follows: Inhibition of horse serum BuChE at 3 uM using butyrylthiocholine iodide as substrate preincubated for 15 mins followed by substrate addition measured after 10 mins by spectrophotometry based-Ellman's method. A general note: Ellman's reagent forms a yellow product with free thiols.
Chain of Cholinesterase (Equus caballus) (P81908 whole entry): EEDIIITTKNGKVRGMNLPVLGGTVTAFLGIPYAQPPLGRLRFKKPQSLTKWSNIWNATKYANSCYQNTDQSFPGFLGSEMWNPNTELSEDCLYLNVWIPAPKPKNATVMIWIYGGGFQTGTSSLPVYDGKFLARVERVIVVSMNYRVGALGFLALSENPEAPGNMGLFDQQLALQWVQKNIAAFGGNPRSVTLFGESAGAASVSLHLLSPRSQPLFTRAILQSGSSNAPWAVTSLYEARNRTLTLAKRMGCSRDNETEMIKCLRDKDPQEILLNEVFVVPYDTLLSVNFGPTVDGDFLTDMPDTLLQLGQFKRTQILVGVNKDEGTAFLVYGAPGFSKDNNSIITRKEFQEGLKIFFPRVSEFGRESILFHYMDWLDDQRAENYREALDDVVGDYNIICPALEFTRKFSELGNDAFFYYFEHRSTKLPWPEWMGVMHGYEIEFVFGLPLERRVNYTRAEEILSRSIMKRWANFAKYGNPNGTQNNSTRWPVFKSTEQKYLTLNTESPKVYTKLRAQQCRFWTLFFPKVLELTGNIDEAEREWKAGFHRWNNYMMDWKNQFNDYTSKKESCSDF
Series [6] is described as follows: Antioxidant activity assessed as total antioxidant capacity after 90 mins by phosphomolybdenum method. In kind it is functional. The procedure, abridged: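 Sample combined with reagent of 0.6 M sulphuric acid, 28 mM sodium phosphate and 4 mM ammonium molybdate; heated 90 min at 95 °C, absorbance at 695 nm. EC50 = concentration giving absorbance 0.5; trolox as reference.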

A short description of series [7]: Antioxidant activity assessed as ferric ion reducing activity using Fe3+-TPTZ after 30 mins by FRAP assay. The series is classed as functional. The procedure, abridged:
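FRAP reagent: acetate buffer (0.3 M, pH 3.6), TPTZ (10 mM) in 40 mM HCl and FeCl3 (20 mM), 10:1:1 v/v/v. Sample added, 30 min at room temperature, absorbance at 593 nm. Expressed as EC50.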

Series [8] in a line: Antioxidant activity assessed as cupric ion reducing activity after 30 mins by CUPRAC assay. The series is classed as functional. The procedure, abridged: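 Sample mixed with CuCl2 (10 mM), neocuproine (7.5 mM) and NH4Ac buffer (1 M, pH 7.0) stock reagents; blank lacks CuCl2. Absorbance at 450 nm after 30 min at room temperature, blank subtracted. Expressed as EC50.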
A short description of series [9]: Antioxidant activity assessed as DPPH radical scavenging activity after 30 mins. In kind it is functional. In short, it runs like this: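 Sample added to 0.004% DPPH in methanol, kept 30 min in the dark at room temperature, absorbance read at 517 nm. IC50 taken as the concentration scavenging 50% of DPPH radicals; trolox as reference.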
A short description of series [10]: Antioxidant activity assessed as ABTS radical scavenging activity measured after 12 to 16 hrs. The series is classed as functional. The procedure, abridged:
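ABTS radical cation generated from 7 mM ABTS with 2.45 mM potassium persulphate, 12-16 h dark at room temperature, then diluted with methanol to A734 0.700 ± 0.02. Sample mixed with ABTS solution, 30 min at room temperature, absorbance read at 734 nm. IC50 = concentration scavenging 50% of radicals; trolox reference.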

Series [11] addresses T2, Amine oxidase [flavin-containing] B. The series is described as follows: Inhibition of recombinant human MAO-B assessed as residual activity at 4 times IC50 using kynuramine as substrate pre-incubated for 15 mins substrate addition measured after 20 mins by fluorescence assay relative to control.

In the case of `C/C(=N/Nc1nc(-c2cccc([N+](=O)[O-])c2)cs1)C1CC1`, the pIC50 in [1] is 5.58; in series [2], 8.28; in series [9] it was 2.90; in [10], 2.97. In addition, the Activity stood at 91% in [3] and 46% in series [11]. The pKi in series [4] was 8.14. This compound yielded an inhibition in series [5] of 12.8%. Also, the values for the negative-log EC50 (pEC50) in [6], in series [7] and in series [8] were 2.83, 3.33 and 3.28, respectively.

Usually pIC50 stands for the IC50 on a negative log10 scale, so that one unit is a factor of ten. For orientation: pKi means the Ki on a negative log10 scale, so that one unit is a factor of ten. As usually defined, the inhibition is the relative decrease from the control value, in per cent. In general, pEC50 refers to −log10 of the EC50, conventionally taken in molar units.
